Screening results (PubChem BioAssay)
In the library only some 2.2% were active in any assay of this set; here they are far more common.
HCV core dimer = blocks dimerization of HCV core protein; hit rate 0.33% among 300,000; TR-FRET GST/Flag-core106 dimerization, 1536-well; inhibition, % at 5 µM; AID 1899;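 active = inhibition above the mean of all tested compounds plus 3 SD, set per screening campaign, cut at about 45% in these data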
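Test system: GST/Flag-tagged HCV core106 proteins; Medium: KF-containing HEPES buffer, pH 7.45, DTT, CHAPS, BSA; Times: compound-protein-antibody incubation 4 h at 22.5 °C; Detection: TR-FRET 671 and 617 nm emission; Benchmarks: wells lacking GST-core106 and wells with excess unlabelled core106.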
GPR7 antag = blocks human GPR7 receptor signaling | P48145 | GPR7-expressing cells, fluorescence antagonist assay | hit rate 1.1% among 290,000 | inhibition, % at 4.4 µM; in the data active = inhibition above about 16%, passing the limit was not always enough;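 also: cells stimulated with the agonist NPW; 0% = agonist with vehicle and 100% = vehicle without agonist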
FID counter = counter-screen for HCV NS3 helicase inhibitors: DNA intercalator displacement | hit rate 0.17% among 290,000 | inhibition, % at 7.9 µM | DNA fluorescent intercalator displacement, fluorescence | AID 1845; in the data active = inhibition above about 37%;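 also: 0% = vehicle and 100% = reference compound; higher means more ethidium bromide displaced from hairpin DNA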
GRK2 inh = blocks RNA aptamer binding to human GRK2; P25098; bead flow cytometry, FAM-aptamer displacement from GRK2; inhibition of aptamer binding, % at 10 µM; hit rate 0.59% among 330,000;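 active = inhibition of aptamer binding above 40%, roughly 3 SD of noise, on plates passing a quality check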;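 also: median bead fluorescence of bound FAM aptamer so fluorescent compounds give negative values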
Target sequence (P25098 whole entry, looked up): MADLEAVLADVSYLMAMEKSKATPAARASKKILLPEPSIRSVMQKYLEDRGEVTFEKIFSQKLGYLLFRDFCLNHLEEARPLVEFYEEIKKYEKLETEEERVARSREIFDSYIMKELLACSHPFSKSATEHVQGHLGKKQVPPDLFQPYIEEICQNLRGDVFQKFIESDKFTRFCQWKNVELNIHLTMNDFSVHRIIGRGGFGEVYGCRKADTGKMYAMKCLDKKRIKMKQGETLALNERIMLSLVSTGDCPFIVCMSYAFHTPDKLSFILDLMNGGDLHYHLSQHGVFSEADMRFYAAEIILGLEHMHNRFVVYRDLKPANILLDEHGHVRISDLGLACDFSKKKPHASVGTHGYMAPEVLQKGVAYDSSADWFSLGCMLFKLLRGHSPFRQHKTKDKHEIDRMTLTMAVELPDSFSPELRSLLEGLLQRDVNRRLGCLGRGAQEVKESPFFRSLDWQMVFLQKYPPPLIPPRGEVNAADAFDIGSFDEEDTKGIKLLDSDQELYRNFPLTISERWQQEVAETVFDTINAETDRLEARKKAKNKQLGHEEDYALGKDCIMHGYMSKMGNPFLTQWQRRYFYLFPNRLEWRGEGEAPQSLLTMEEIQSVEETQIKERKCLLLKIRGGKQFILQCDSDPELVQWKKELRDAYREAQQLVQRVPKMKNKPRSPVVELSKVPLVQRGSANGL
DAGLB inh = blocks human DAGLB lipase activity; HEK293T DAGLB membrane lysate, EnzChek fluorogenic substrate; inhibition, % at 5.17 µM; hit rate 0.059% among 340,000; AID 504411; in the data active = inhibition above about 34%;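 also: 0% = enzyme with vehicle and 100% = wells lacking enzyme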
NS3 helicase inh = inhibitors of Hepatitis C virus NS3 helicase; NS3 helicase DNA unwinding, Cy5 molecular beacon fluorescence; inhibition, % at 10.9 µM; AID 1800; hit rate 0.56% among 290,000;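 active = inhibition above the mean of all tested compounds plus 3 SD, set per campaign, cut at about 35% in these data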;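 also: 0% = DMSO wells and 100% = thioflavine S control wells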
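Control set: DMSO versus 110 µM thioflavine S; Material: NS3 helicase fragment of HCV; Measured by: Cy5 fluorescence at 0 and 60 min, beacon hairpin quenching; Read-out basis: percent inhibition from t60/t0 fluorescence ratio; Times: reaction time 60 min, 25 °C; Repeats: single replicate; Compound dosing: single dose, 10.9 µM nominal final, DMSO 0.8% final.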
GRK2 inh confirm = human GRK2 inhibition confirmation, cherry pick 1; hit rate 4% among 2,000; shares compounds with GRK2 inh; aptamer displacement, % at 10 µM; bead-bound GRK2, FAM-aptamer displacement, flow cytometry;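 active = aptamer displacement above 40%, near three times the noise of non-fluorescent compounds, on plates passing quality checks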;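 also: negative values mostly reflect intrinsic compound fluorescence rather than true enhancement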
Aptamer quench SP = quenches fluorescent RNA aptamer, GRK2 hit artifact; shares compounds with GRK2 inh; Carboxyfluorescein RNA aptamer on beads, flow cytometry quenching; stronger effect = lower value; 2,000 tested, under 10 active; fluorescence response (% of DMSO), % at 10 µM;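 active = compounds that quench the bead-bound fluorescent RNA probe, cutting fluorescence to under half of the solvent control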;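 also: counterscreen run without GRK2 so only probe quenching by compound is measured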
GRK2 confirm 2 = confirmation of human GRK2 inhibitors binding RNA aptamer site. shares compounds with GRK2 inh. bead-bound GRK2, FAM-aptamer displacement, flow cytometry. inhibition of aptamer binding, % at 10 µM. 360 tested, under 10 active. AID 504782;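 active = inhibition of aptamer binding above 40%, about triple the noise seen with nonglowing compounds, on plates passing quality control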;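 also: negative values mostly come from compounds that fluoresce themselves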
FAM quench SP = aptamer fluorescence quenching in GRK2 counter-screen; shares compounds with GRK2 inh; carboxyfluorescein RNA aptamer beads, flow cytometry quenching; stronger effect = lower value; fluorescence response vs DMSO, % at 10 µM; 360 tested, under 10 active; AID 588494;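 active = response vs DMSO under 50%, meaning signal dropped by over half, treated as fluorescence quencher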;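 also: labelled aptamer on streptavidin beads without GRK2 as a quench counter-screen; 100% = bead fluorescence of DMSO wells and lower means quenching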
* marks the source's active call; other numbers are inactive results.

Screening Cc1ccc(NC2=C(Cl)C(=O)OC2OC(C)C)cc1 (centres undefined) returned HCV core dimer 5, GPR7 antag 1, FID counter -8, GRK2 inh 47*, DAGLB inh 0, NS3 helicase inh 0, GRK2 inh confirm 0 and Aptamer quench SP 97.
`Nn1c(Nc2ccccc2)nc2sc3c(c2c1=O)CCC3` gave GPR7 antag -4, FID counter -4, DAGLB inh 1 and NS3 helicase inh -9.
Screening CN(CCOc1ccc(Cl)cc1)C(=O)c1cc(-c2ccco2)nc2ccccc12 returned HCV core dimer 10, GRK2 inh 2 and DAGLB inh -2.
Screening O=C(CCCc1nc2ccccc2s1)NCc1ccc(F)cc1 returned HCV core dimer 2, GPR7 antag 3, FID counter -20, GRK2 inh 4, DAGLB inh -2 and NS3 helicase inh -8.
CCOC(=O)C(N=Nc1nn[nH]n1)C(C)=O (centres undefined) was read as DAGLB inh -5.
Screening CC1CCCC(C)N1C(=O)COC(=O)/C=C/c1ccc(Br)o1 (centres undefined) returned GRK2 inh 43*, DAGLB inh 0, GRK2 inh confirm 7 and Aptamer quench SP 98.
`O=C(O)c1cccc(-n2cccc2/C=N/O)c1` gave HCV core dimer -28, GPR7 antag -4, FID counter -4, GRK2 inh 54*, DAGLB inh -1, NS3 helicase inh 9, GRK2 inh confirm 34, Aptamer quench SP 99, GRK2 confirm 2 26 and FAM quench SP 100.
For O=C(O)c1ccc(/C=C2\SC(=S)N(NC(=O)c3ccccc3[N+](=O)[O-])C2=O)cc1 the results were GPR7 antag -1, FID counter -8, GRK2 inh 47*, DAGLB inh -1, NS3 helicase inh 12, GRK2 inh confirm 1 and Aptamer quench SP 101.
`Cc1ccc(-c2cc3onc(-c4ccccc4)c3c(=O)n2C)cc1` gave HCV core dimer 19, GRK2 inh 0 and DAGLB inh -11.
`COc1ccc(S(=O)(=O)N2CCCCC2)cc1NC(=O)Cc1sc(C)nc1-c1ccc(F)cc1` gave HCV core dimer 9, GRK2 inh 0 and DAGLB inh -2.
Screening CNC(=O)c1c[nH]c2ccc(S(=O)(=O)Nc3ccccc3F)cc2c1=O returned HCV core dimer -10, GPR7 antag -15, FID counter 0, GRK2 inh 93*, DAGLB inh -2, NS3 helicase inh 6, GRK2 inh confirm 8 and Aptamer quench SP 103.
Screening Cc1ccc(NC(=O)CS(=O)CC(=O)Nc2ccc(N3CCOCC3)cc2)cc1Cl (centres undefined) returned HCV core dimer -5, GPR7 antag 17, FID counter -3, GRK2 inh 70*, DAGLB inh 2, NS3 helicase inh -26, GRK2 inh confirm -4 and Aptamer quench SP 91.
Screening O=C(CN1C(=O)NC2(CCCC2)C1=O)Nc1nc2ccccc2[nH]1 returned HCV core dimer -1, GRK2 inh 2 and DAGLB inh -2.
Screening Cc1ccc(S(=O)(=O)/N=C(\c2ccccc2)N(C)S(=O)(=O)c2ccc(C)cc2)cc1 returned HCV core dimer 8, GPR7 antag -2, FID counter 3, GRK2 inh 66*, DAGLB inh -4, NS3 helicase inh 0, GRK2 inh confirm -3 and Aptamer quench SP 96.
`Cc1cccc(C)c1NC(=O)CCS(=O)(=O)c1ccc(Br)cc1` gave HCV core dimer 0, GPR7 antag -17, FID counter -10, GRK2 inh 2, DAGLB inh 4 and NS3 helicase inh -2.
For CCC1CN(C(=O)N2CCC(C(=O)NCc3cccc(OC)c3OC)CC2)c2cc(C)ccc2O1 (centres undefined) the results were HCV core dimer 8, GPR7 antag -7, FID counter -63, GRK2 inh 0, DAGLB inh -1 and NS3 helicase inh -12.
`Cc1ccc(-n2ncc3c(SCC(=O)NNC(=O)C(C)C)ncnc32)cc1` gave HCV core dimer 5, GPR7 antag 2, FID counter -10, GRK2 inh 97*, DAGLB inh 0, NS3 helicase inh -11, GRK2 inh confirm -1 and Aptamer quench SP 100.
Screening CCCCCn1c(CN2CCCCC2CC)nc2c1c(=O)n(C)c(=O)n2C (centres undefined) returned HCV core dimer 6, GPR7 antag -10, FID counter -4, GRK2 inh 0, DAGLB inh -2, NS3 helicase inh 1, GRK2 inh confirm 0 and Aptamer quench SP 101.
For Cc1cc(NC(=O)CCS(=O)(=O)c2ccc3c(c2)NC(=O)C(C)S3)ccc1Br (centres undefined) the results were HCV core dimer 8, GPR7 antag -2, FID counter -18, GRK2 inh 3, DAGLB inh 4, NS3 helicase inh 0, GRK2 confirm 2 19 and FAM quench SP 102.
Screening COCC#Cc1ccc2c(c1)O[C@@H](CN(C)C(=O)Nc1ccc(OC)cc1)[C@H](C)CN([C@H](C)CO)S2(=O)=O returned DAGLB inh 1.
Screening Cc1ccc(-c2nnc(-c3ccccc3)o2)cc1 returned HCV core dimer 6, GPR7 antag -8, FID counter -6, GRK2 inh 0, DAGLB inh -13 and NS3 helicase inh 3.
Screening C[C@H]1CNC(=O)c2c(C(=O)N[C@@H](Cc3c[nH]c4ccccc34)C(=O)OC(C)(C)C)ncn21 returned DAGLB inh 4.
